What was measured:
p53 = test: Human phospho-kinase array, p53; format: cell-based; details: HeLa cells, 4 h; 25 μM Etoposide, 200nM LTUSI54; vs control
Procedure, shortened: (§1)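 HeLa cells in small flasks treated 4 h with medium, 25 μM Etoposide, 200nM test compound or combination, then lysed. Human phospho-kinase antibody membranes incubated overnight at 4 °C with lysate at 150 μg/ml protein. Detection antibody cocktail 2 h at room temperature, streptavidin-HRP 30 min, then chemiluminescence at increasing exposures. Fold change vs control; two runs with duplicate spots.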

γ-H2AX = test: Flow cytometry for γ-H2AX expression; format: cell-based, human; details: for cells stained positive for γ-H2AX: 25 μM Etoposide, 200nM LTUSI54
PI3K isoforms = test: PI3K inhibition assay; format: biochemical; details: any of the PI3K isoforms; IC50 greater than 100 μM taken as not active; data not shown
DNA-PK = DNA-PK (Homo sapiens, UniProt P78527); test: DNA-PK inhibition assay; format: biochemical; details: IC50 greater than 100 μM taken as not active; data not shown
HeLa cells [1] = test: Cell cycle analysis by flow cytometry; format: cell-based, human; details: 4 h treatment; for cells in G2/M phase / cells in S phase: vs control
Procedure, shortened: (§2)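 HeLa cells (DMEM, 10 % FBS) treated 4 h with 25 μM Etoposide, 200nM test compound or both, with or without 2 days recovery in medium containing test compound. Harvested, fixed in 70 % ethanol at −20 °C overnight, then stained with 25 μg/ml propidium iodide plus 100 μg/ml RNase for 30 min at 37 °C in the dark. Doublets and debris gated out. Mean ± SEM, three independent experiments.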

p38α = test: Human phospho-kinase array, p38α; format: cell-based; details: HeLa cells, 4 h; 25 μM Etoposide, 200nM LTUSI54; vs control
Procedure, shortened: as §1

HeLa cells [2] = test: Sulphorhodamine blue; format: cell-based, human; details: 25 μM Etoposide and/or 200nM LTUSI54, 4 h, 2 days recovery; vs control
Procedure, shortened: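 Sulphorhodamine B assay on HeLa cells seeded at 2x10^3 cells/well and left to adhere overnight. Treated 4 h with 25 μM Etoposide, 200nM test compound or both, then PBS-washed. Recovery 48 h in medium containing 200nM test compound, or DMSO only for control and Etoposide-alone wells. Absorbance read at 538 nm. Mean ± SEM of four replicates; two-tailed t-test vs control.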

HeLa cells [3] = test: CellTox green cytotoxicity assay; format: cell-based, human; details: 24 h
HeLa cells [4] = test: Sub G1 analysis; format: cell-based, human; details: 25 μM Etoposide and/or 200nM LTUSI54, 4 h, 2 days recovery
Procedure, shortened: as §2

[5] = 4 h treatment followed by 2 days recovery

Molecule	fold increase in activation of p53 (p53)	cells stained positive for γ-H2AX (γ-H2AX; [5])	cells stained positive for γ-H2AX (γ-H2AX; after 4 h treatment)	inhibitory effect on PI3K isoforms (IC50) (PI3K isoforms)	inhibitory effect on DNA-PK (IC50) (DNA-PK)	cells in G2/M phase (HeLa cells [1]; 2 days recovery)	cells in G2/M phase (HeLa cells [1])	cells in S phase (HeLa cells [1])	fold increase in activity (phosphorylation) of p38α (p38α)	change in HeLa cell number (SRB) (HeLa cells [2])	cytotoxic effect (CellTox green) (HeLa cells [3]; 200nM)	CellTox fluorescence (HeLa cells [3]; 100 μM, control 191 RFUs, p <0.0001)	fold decrease in γ-H2AX positive cells (γ-H2AX; 2 days recovery vs 4 h treatment)	cells in S phase (HeLa cells [1]; 2 days recovery)	cells in G1 phase (HeLa cells [1]; 2 days recovery, vs control and LTUSI54 alone (p < 0.0001))	apoptotic cells (sub G1 phase) (HeLa cells [4])
2-((3-methoxybut-3en-2-yl)amino)-8methyl-4H-benzo[1,3]oxazin-4one [LTUSI54]	1.5 fold	2.7%	7.3%	no inhibitory effect	no inhibitory effect	reduction of cells in G2/M phase	significant reduction of cells in G2/M phase	significant increase in cells in S phase	3.645 fold	significant reduction in cell numbers	no cytotoxic effect	299.3 RFUs	–	–	–	–
COc1cc([C@@H]2c3cc4c(cc3[C@@H](O[C@@H]3O[C@@H]5CO[C@@H](C)O[C@H]5[C@H](O)[C@H]3O)[C@H]3COC(=O)[C@H]23)OCO4)cc(OC)c1O [Etoposide, reference compound]	3.5 fold	15%	about 80%	–	–	–	–	increase in cells in S phase	2.64 fold	significant reduction in cell number	–	–	more than 5 fold	significant increase	significant reduction in G1 cells	significant increase in apoptotic cells

Source: paper PMC3825418 (Investigational New Drugs, 2013)
